How the values were obtained:
Heart [1] = experiment: Biodistribution in heart of BALB/c nude mouse xenografted with human A375 cells at 0.8 to 1 MBq, iv after 60 mins by gamma-counter; format: ADME, organism-based, A-375; settings: in vivo, 1 h
Outline: (§1)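 Female Balb/c nude mice with s.c. A375 flank tumors, studied 26 days after tumor induction. Tracer 0.8-1 MBq in 100 μL saline given i.v. Groups of n = 5 killed at 15, 30, 60 and 120 min. Organs weighed and counted in a γ-counter against dilutions of the injected dose. Values are % ID/g wet tissue, mean ± SD.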

Blood [2] = experiment: Biodistribution in blood of BALB/c nude mouse xenografted with human A375 cells at 0.8 to 1 MBq, iv after 15 mins by gamma-counter; format: ADME, organism-based, A-375; settings: in vivo, 0.25 h; outline: as §1
Muscle tissue [3] = experiment: Biodistribution in muscle of BALB/c nude mouse xenografted with human A375 cells at 0.8 to 1 MBq, iv after 30 mins by gamma-counter; format: ADME, organism-based, A-375; settings: in vivo, 0.5 h; outline: as §1
Pancreas [4] = experiment: Biodistribution in pancreas of BALB/c nude mouse xenografted with human A375 cells at 0.8 to 1 MBq, iv after 30 mins by gamma-counter; format: ADME, organism-based, A-375; settings: in vivo, 0.5 h; outline: as §1
[5] = Biodistribution in tumor of BALB/c nude mouse xenografted with human A375 cells at 0.8 to 1 MBq, iv after 120 mins by gamma-counter; format: ADME, organism-based, Neoplasm, A-375; settings: in vivo, 2 h; outline: as §1
[6] = Metabolic stability in human A375 cells xenografted in BALB/c nude mouse assessed as radioactivity after 2 by HPLC analysis; format: ADME, cell-based, A-375; settings: in vivo
Outline: (§2)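 A375-tumored Balb/c nude mice received 18-20 MBq tracer iv. Plasma and urine were spiked with unlabeled FPHCys and KF and injected directly; tissues were sonicated in saline with carrier and centrifuged at 6000g. Radio-HPLC on C18 with methanol/phosphate buffer pH 6 gave intact fraction as authentic peak over total activity, at 0.25, 1 and 2 h.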

Blood [7] = experiment: Biodistribution in blood of BALB/c nude mouse xenografted with human A375 cells at 0.8 to 1 MBq, iv after 30 mins by gamma-counter; format: ADME, organism-based, A-375; settings: in vivo, 0.5 h; outline: as §1
Pancreas [8] = experiment: Metabolic stability in pancreas of BALB/c nude mouse xenografted with human A375 cells assessed as radioactivity after 1 hrs by HPLC analysis; format: ADME, tissue-based, A-375; settings: in vivo; outline: as §2
Muscle tissue [9] = experiment: Biodistribution in muscle of BALB/c nude mouse xenografted with human A375 cells at 0.8 to 1 MBq, iv after 15 mins by gamma-counter; format: ADME, organism-based, A-375; settings: in vivo, 0.25 h; outline: as §1
Pancreas [10] = experiment: Biodistribution in pancreas of BALB/c nude mouse xenografted with human A375 cells at 0.8 to 1 MBq, iv after 60 mins by gamma-counter; format: ADME, organism-based, A-375; settings: in vivo, 1 h; outline: as §1
Kidney [11] = experiment: Biodistribution in kidney of BALB/c nude mouse xenografted with human A375 cells at 0.8 to 1 MBq, iv after 60 mins by gamma-counter; format: ADME, organism-based, A-375; settings: in vivo, 1 h; outline: as §1
Lung [12] = experiment: Biodistribution in lungs of BALB/c nude mouse xenografted with human A375 cells at 0.8 to 1 MBq, iv after 30 mins by gamma-counter; format: ADME, organism-based, A-375; settings: in vivo, 0.5 h; outline: as §1
Brain [13] = experiment: Biodistribution in brain of BALB/c nude mouse xenografted with human A375 cells at 0.8 to 1 MBq, iv after 15 mins by gamma-counter; format: ADME, organism-based, A-375; settings: in vivo, 0.25 h; outline: as §1
Heart [14] = experiment: Biodistribution in heart of BALB/c nude mouse xenografted with human A375 cells at 0.8 to 1 MBq, iv after 15 mins by gamma-counter; format: ADME, organism-based, A-375; settings: in vivo, 0.25 h; outline: as §1
A-375 [15] = experiment: Cellular uptake in human A375 cells after 2 mins by gamma-counter; format: ADME, cell-based; settings: a-375, 2 min
Outline: (§3)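 A375 cells grown in RPMI-1640 with 10% FBS and 2 mM L-glutamine; 2.5×10^5 seeded per well overnight, counts done in triplicate. After a warm PBS wash, cells got 0.37 MBq tracer in 500 μL PBS at 37 °C. Stopped with ice-cold PBS wash, lysed in 0.2 N NaOH, counted in a γ-counter. Decay-corrected % applied dose per 10^5 cells, mean ± SD, n = 3.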

[16] = Metabolic stability in urine of BALB/c nude mouse xenografted with human A375 cells assessed as radioactivity after 2 hrs by HPLC analysis; format: ADME, tissue-based, A-375; settings: in vivo; outline: as §2
Kidney [17] = experiment: Biodistribution in kidney of BALB/c nude mouse xenografted with human A375 cells after 60 mins by PET/CT imaging; format: ADME, organism-based, A-375; settings: in vivo, 1 h
Outline: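 Female Balb/c nude mice with A375 tumors (1×10^6 cells in Ca/Mg-free PBS injected s.c. in left flank at 6 weeks old). Mice under isoflurane in oxygen. 10 min CT scan, then 18-20 MBq tracer in 100 μL saline given i.v. with a 2 h PET acquisition. Coronal images at 60 min postinjection; n = 3.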

HT-29 = experiment: Cellular uptake in human HT-29 cells assessed as accumulation per 10^5 cells after 4 hours by gamma-counter; format: ADME, cell-based; settings: ht-29, 4 h
Outline: (§4)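 Cells seeded at 2.5 × 10^5 per well in RPMI-1640 with 10% FBS and 2 mM L-glutamine, attached overnight, then washed with warm PBS. Incubated at 37 °C with 0.37 MBq [18F]tracer in PBS for 2–240 min. Cells washed with ice-cold PBS, lysed in 0.2 N NaOH and counted by γ-counter. Read as % applied dose per 10^5 cells, decay-corrected, n = 3.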

[18] = Metabolic stability in human A375 cells xenografted in BALB/c nude mouse assessed as radioactivity after 0.25 by HPLC analysis; format: ADME, cell-based, A-375; settings: in vivo; outline: as §2
Lung [19] = experiment: Biodistribution in lungs of BALB/c nude mouse xenografted with human A375 cells at 0.8 to 1 MBq, iv after 15 mins by gamma-counter; format: ADME, organism-based, A-375; settings: in vivo, 0.25 h; outline: as §1
Bone [20] = experiment: Biodistribution in bone of BALB/c nude mouse xenografted with human A375 cells at 0.8 to 1 MBq, iv after 60 mins by gamma-counter; format: ADME, organism-based, Bone element, A-375; settings: in vivo, 1 h; outline: as §1
[21] = Drug level in tumor extract of BALB/c nude mouse xenografted with human A375 cells assessed as radioactivity in protein fraction after 0.25 to 2 hrs; format: ADME, Neoplasm, A-375; settings: in vivo
Outline: (§5)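 Female Balb/c nude mice bore subcutaneous A375 flank tumors and received 18-20 MBq tracer iv. Plasma or tissue was sonicated in 10% TCA with unlabeled FPHCys and KF, then centrifuged at 6000g; the pellet was re-extracted twice. Protein-bound fraction is pellet versus supernatant radioactivity, sampled at 0.25, 1 and 2 h.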

Muscle tissue [22] = experiment: Biodistribution in muscle of BALB/c nude mouse xenografted with human A375 cells at 0.8 to 1 MBq, iv after 120 mins by gamma-counter; format: ADME, organism-based, A-375; settings: in vivo, 2 h; outline: as §1
Kidney [23] = experiment: Biodistribution in kidney of BALB/c nude mouse xenografted with human A375 cells at 0.8 to 1 MBq, iv after 30 mins by gamma-counter; format: ADME, organism-based, A-375; settings: in vivo, 0.5 h; outline: as §1
Brain [24] = experiment: Drug level in brain cortex extract of BALB/c nude mouse xenografted with human A375 cells assessed as radioactivity in protein fraction after 0.25 to 2 hrs; format: ADME, tissue-based, A-375; settings: in vivo; outline: as §5
Spleen = experiment: Biodistribution in spleen of BALB/c nude mouse xenografted with human A375 cells at 0.8 to 1 MBq, iv after 120 mins by gamma-counter; format: ADME, organism-based, A-375; settings: in vivo, 2 h; outline: as §1
Bone [25] = experiment: Biodistribution in bone of BALB/c nude mouse xenografted with human A375 cells at 0.8 to 1 MBq, iv after 30 mins by gamma-counter; format: ADME, organism-based, Bone element, A-375; settings: in vivo, 0.5 h; outline: as §1
A-375 [26] = experiment: Cellular uptake in human A375 cells after 15 to 60 mins by gamma-counter; format: ADME, cell-based; outline: as §3
A-375 [27] = experiment: Cellular uptake in human A375 cells assessed as accumulation per 10^5 cells after 15 to 60 mins by gamma-counter; format: ADME, cell-based; outline: as §4

SMILES | Drug uptake (Heart [1]) [% ID/g] | Drug uptake (Blood [2]) [% ID/g] | Drug uptake (Muscle tissue [3]) [% ID/g] | Drug uptake (Pancreas [4]) [% ID/g] | Drug uptake [5] [% ID/g] | Drug uptake (Blood [7]) [% ID/g] | Drug uptake (Muscle tissue [9]) [% ID/g] | Drug uptake (Pancreas [10]) [% ID/g] | Drug uptake (Kidney [11]) [% ID/g] | Drug uptake (Lung [12]) [% ID/g] | Drug uptake (Brain [13]) [% ID/g] | Drug uptake (Heart [14]) [% ID/g] | Drug uptake (Kidney [17]) | Drug uptake (HT-29) [%] | Drug uptake (Lung [19]) [% ID/g] | Drug uptake (Bone [20]) [% ID/g] | Drug uptake [21] [%] | Drug uptake (Muscle tissue [22]) [% ID/g] | Drug uptake (Kidney [23]) [% ID/g] | Drug uptake (Brain [24]) [%] | also measured
Cl.N[C@@H](CCSCCC[18F])C(=O)O | 2.32 | 5.17 | 4.2 | 12.3 | 4.4 | 4.44 | 4.12 | 6.97 | 5.96 | 5.07 | 3.13 | 5.08 | Active | 2 | 5.21 | 2.31 | 1 | 1.52 | 12.6 | 1 | Stability [6]: 78%; Stability (Pancreas [8]): 30%; Drug uptake (A-375 [15]): > 50%; Stability [16]: < 4%; Stability [18]: 90%; Drug uptake (Spleen): 1.39 % ID/g; Drug uptake (Bone [25]): 3.5 % ID/g
Cl.N[C@H](CCSCCC[18F])C(=O)O | 1.16 | 3.51 | 1.97 | 19.6 | 1.68 | 2.51 | 2.12 | 4.79 | 2.75 | 2.84 | 1.53 | 3.92 | Active | 1.6 | 4.11 | 1.63 | 1 | 0.63 | 6.49 | 1 | Drug uptake (A-375 [26]): Active; Drug uptake (A-375 [27]): 6.8%; Drug uptake (Spleen): 0.31 % ID/g; Drug uptake (Bone [25]): 2.29 % ID/g

Reference: ChEMBL document CHEMBL1687936, “Radiosynthesis and biological evaluation of L- and D-S-(3-[18F]fluoropropyl)homocysteine for tumor imaging using positron emission tomography” (J Med Chem, 2011)
